What was measured:
[1] = Antioxidant activity against Cu2+-induced lipid peroxidation in human plasma LDL preincubated for 1 hr before Cu2+ challenge relative to probucol; format: functional, cell-free
Procedure, shortened: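 Same Cu2+-induced human LDL assay as above, with 1 h compound preincubation, 10 µM CuSO4 for 2 h at 37 °C, and conjugated dienes read at 232 nm. Probucol (10 µM, in 10% ethanol) was the positive control, with its potency set at 1.0. Relative potency = IC50(probucol)/IC50(compound).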

[2] = Antioxidant activity against Cu2+-induced lipid peroxidation in human plasma LDL preincubated for 1 hr before Cu2+ challenge; format: functional, cell-free
Procedure, shortened: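 LDL from fasting plasma of healthy adult men not taking vitamin supplements. LDL was preincubated with compound at 37 °C for 1 h. Oxidation was started with CuSO4 (final 10 µM) and run for 2 h at 37 °C, shaken at 120 rpm. Conjugated dienes in the supernatant were read at 232 nm. IC50 is the concentration giving 50% inhibition of diene formation, taken from concentration curves.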

Row | SMILES | Activity [1] | IC50 [2] [nM]
1 | O=C(/C=C/c1ccc(O)c2c1C=Cc1cc(O)c(O)cc1O2)O[C@H](Cc1ccc(O)c(O)c1)C(=O)O [ISOSALVIANOLIC ACID C] | 1.6 | 2720
2 | O=C(/C=C/c1ccc(O)c2c1[C@H](C(=O)O)[C@@H](c1ccc(O)c(O)c1)O2)O[C@H](Cc1ccc(O)c(O)c1)C(=O)O [LITHOSPERMIC ACID] | 4.3 | 1000
3 | CC(C)(Sc1cc(C(C)(C)C)c(O)c(C(C)(C)C)c1)Sc1cc(C(C)(C)C)c(O)c(C(C)(C)C)c1 [PROBUCOL] |  | 4300
4 | O=C(/C=C/c1ccc(O)c(O)c1)O[C@H](Cc1ccc(O)c(O)c1)C(=O)O [ROSMARINIC ACID] | 2.2 | 1810
5 | O=C(/C=C/c1ccc(O)c(O)c1/C=C/c1ccc(O)c(O)c1)O[C@H](Cc1ccc(O)c(O)c1)C(=O)O [SALVIANOLIC ACID A] | 7.3 | 590
6 | O=C(O)/C=C/c1ccc(O)c(O)c1/C=C/c1ccc(O)c(O)c1 [SALVIANOLIC ACID F] | 0.8 | 5440
7 | O=Cc1ccc(O)c2oc(-c3ccc(O)c(O)c3)cc12 [TOURNEFOLAL] | 1.09 | 4700
8 | O=C(O)/C=C/c1ccc(O)c2oc(-c3ccc(O)c(O)c3)cc12 [TOURNEFOLIC ACID A] | 1.1 | 4810
9 | CCOC(=O)/C=C/c1ccc(O)c2c1C=Cc1cc(O)c(O)cc1O2 [TOURNEFOLIC ACID B ETHYL ESTER] | 8.6 | 510
10 | O=C(O)/C=C/c1ccc(O)c2c1C=Cc1cc(O)c(O)cc1O2 [TOURNEFOLIC ACID B] | 1.9 | 2320

From ChEMBL document CHEMBL1150579, “Anti-lipid-peroxidative principles from Tournefortia sarmentosa” (J Nat Prod, 2002)
